In ChEMBL document CHEMBL1123145, “Synthesis of pyrrolizidine alkaloids indicine, intermedine, lycopsamine, and analogues and their N-oxides. Potential antitumor agents” (1985):

Legend:
Format in all cases: functional, Mus musculus
P388 [1] = test: Survival rate of the animals determined for antitumor activity against P388 Lymphocytic Leukemia system at a dose of 96 mg/kg
P388 [2] = test: Weight difference observed in survivors treated for antitumor activity against P388 Lymphocytic Leukemia system at a dose of 48 mg/kg
P388 [3] = test: Number of Survivors determined for antitumor activity against P388 Lymphocytic Leukemia system on day 5 at a dose of 96 mg/kg(6 out of 6)
P388 [4] = test: Survival rate of the animals determined for antitumor activity against P388 Lymphocytic Leukemia system at a dose of 192 mg/kg
P388 [5] = test: Number of Survivors determined for antitumor activity against P388 Lymphocytic Leukemia system on day 5 at a dose of 192 mg/kg (6 out of 6)
P388 [6] = test: Weight difference observed in survivors treated for antitumor activity against P388 Lymphocytic Leukemia system at a dose of 24 mg/kg
P388 [7] = test: Number of Survivors determined for antitumor activity against P388 Lymphocytic Leukemia system on day 5 at a dose of 24 mg/kg (6 out of 6)
P388 [8] = test: Survival rate of the animals determined for antitumor activity against P388 Lymphocytic Leukemia system at a dose of 48 mg/kg
P388 [9] = test: Survival rate of the animals determined for antitumor activity against P388 Lymphocytic Leukemia system at a dose of 24 mg/kg
P388 [10] = test: Weight difference observed in survivors treated for antitumor activity against P388 Lymphocytic Leukemia system at a dose of 96 mg/kg
P388 [11] = test: Weight difference observed in survivors treated for antitumor activity against P388 Lymphocytic Leukemia system at a dose of 192 mg/kg
P388 [12] = test: Number of Survivors determined for antitumor activity against P388 Lymphocytic Leukemia system on day 5 at a dose of 48 mg/kg (6 out of 6)
P388 [13] = test: Number of Survivors determined for antitumor activity against P388 Lymphocytic Leukemia system on day 5 at a dose of 1600 mg/kg (Group IV)(5 out of 6)
P388 [14] = test: Weight difference observed in survivors treated for antitumor activity against P388 Lymphocytic Leukemia system at a dose of 1600 mg/kg (Group III)
Summary of the method: (§1)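 P388 lymphocytic leukemia screen run in separate test groups (I–IV). Each group includes its own indicine N-oxide internal control, listed as the group's first entry. Survival and survivor weight change are read against that control. Material was limited, so some analogues were screened up to about 200 mg/kg maximum.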

P388 [15] = test: Weight difference observed in survivors treated for antitumor activity against P388 Lymphocytic Leukemia system at a dose of 800 mg/kg (Group III)
P388 [16] = test: Survival rate of the animals determined for antitumor activity against P388 Lymphocytic Leukemia system at a dose of 200 mg/kg (Group IV); summary of the method: as §1
P388 [17] = test: Weight difference observed in survivors treated for antitumor activity against P388 Lymphocytic Leukemia system at a dose of 400 mg/kg (Group I); summary of the method: as §1
P388 [18] = test: Survival rate of the animals determined for antitumor activity against P388 Lymphocytic Leukemia system at a dose of 200 mg/kg (Group III); summary of the method: as §1
P388 [19] = test: Weight difference observed in survivors treated for antitumor activity against P388 Lymphocytic Leukemia system at a dose of 200 mg/kg (Group IV); summary of the method: as §1
P388 [20] = test: Number of Survivors determined for antitumor activity against P388 Lymphocytic Leukemia system on day 5 at a dose of 200 mg/kg (Group I)(6 out of 6)
P388 [21] = test: Survival rate of the animals determined for antitumor activity against P388 Lymphocytic Leukemia system at a dose of 800 mg/kg (Group IV); summary of the method: as §1
P388 [22] = test: Number of Survivors determined for antitumor activity against P388 Lymphocytic Leukemia system on day 5 at a dose of 800 mg/kg (Group IV)(6 out of 6)
P388 [23] = test: Number of Survivors determined for antitumor activity against P388 Lymphocytic Leukemia system on day 5 at a dose of 400 mg/kg (Group II)(6 out of 6)
P388 [24] = test: Weight difference observed in survivors treated for antitumor activity against P388 Lymphocytic Leukemia system at a dose of 1600 mg/kg (Group IV); summary of the method: as §1
P388 [25] = test: Survival rate of the animals determined for antitumor activity against P388 Lymphocytic Leukemia system at a dose of 800 mg/kg (Group I); summary of the method: as §1
P388 [26] = test: Weight difference observed in survivors treated for antitumor activity against P388 Lymphocytic Leukemia system at a dose of 800 mg/kg (Group I)
P388 [27] = test: Number of Survivors determined for antitumor activity against P388 Lymphocytic Leukemia system on day 5 at a dose of 400 mg/kg (Group IV)(6 out of 6)
P388 [28] = test: Weight difference observed in survivors treated for antitumor activity against P388 Lymphocytic Leukemia system at a dose of 1600 mg/kg (Group I); summary of the method: as §1
P388 [29] = test: Number of Survivors determined for antitumor activity against P388 Lymphocytic Leukemia system on day 5 at a dose of 200 mg/kg (Group IV)(6 out of 6)
P388 [30] = test: Weight difference observed in survivors treated for antitumor activity against P388 Lymphocytic Leukemia system at a dose of 1600 mg/kg (Group II); summary of the method: as §1
P388 [31] = test: Survival rate of the animals determined for antitumor activity against P388 Lymphocytic Leukemia system at a dose of 400 mg/kg (Group III); summary of the method: as §1
P388 [32] = test: Survival rate of the animals determined for antitumor activity against P388 Lymphocytic Leukemia system at a dose of 400 mg/kg (Group I); summary of the method: as §1
P388 [33] = test: Number of Survivors determined for antitumor activity against P388 Lymphocytic Leukemia system on day 5 at a dose of 400 mg/kg (Group III)(6 out of 6)
P388 [34] = test: Number of Survivors determined for antitumor activity against P388 Lymphocytic Leukemia system on day 5 at a dose of 400 mg/kg (Group I)(6 out of 6)
P388 [35] = test: Survival rate of the animals determined for antitumor activity against P388 Lymphocytic Leukemia system at a dose of 400 mg/kg (Group II); summary of the method: as §1
P388 [36] = test: Weight difference observed in survivors treated for antitumor activity against P388 Lymphocytic Leukemia system at a dose of 800 mg/kg (Group IV)
P388 [37] = test: Number of Survivors determined for antitumor activity against P388 Lymphocytic Leukemia system on day 5 at a dose of 200 mg/kg (Group II)(6 out of 6)
P388 [38] = test: Survival rate of the animals determined for antitumor activity against P388 Lymphocytic Leukemia system at a dose of 400 mg/kg (Group IV); summary of the method: as §1
P388 [39] = test: Number of Survivors determined for antitumor activity against P388 Lymphocytic Leukemia system on day 5 at a dose of 1600 mg/kg (Group II)(6 out of 6)
P388 [40] = test: Weight difference observed in survivors treated for antitumor activity against P388 Lymphocytic Leukemia system at a dose of 200 mg/kg (Group III); summary of the method: as §1
P388 [41] = test: Number of Survivors determined for antitumor activity against P388 Lymphocytic Leukemia system on day 5 at a dose of 800 mg/kg (Group I)(6 out of 6)
P388 [42] = test: Weight difference observed in survivors treated for antitumor activity against P388 Lymphocytic Leukemia system at a dose of 400 mg/kg (Group II); summary of the method: as §1
P388 [43] = test: Survival rate of the animals determined for antitumor activity against P388 Lymphocytic Leukemia system at a dose of 200 mg/kg (Group I)
P388 [44] = test: Weight difference observed in survivors treated for antitumor activity against P388 Lymphocytic Leukemia system at a dose of 400 mg/kg (Group IV); summary of the method: as §1
P388 [45] = test: Weight difference observed in survivors treated for antitumor activity against P388 Lymphocytic Leukemia system at a dose of 200 mg/kg (Group II); summary of the method: as §1
P388 [46] = test: Number of Survivors determined for antitumor activity against P388 Lymphocytic Leukemia system on day 5 at a dose of 1600 mg/kg (Group I) (6 out of 6)
P388 [47] = test: Number of Survivors determined for antitumor activity against P388 Lymphocytic Leukemia system on day 5 at a dose of 800 mg/kg (Group III)(6 out of 6)
P388 [48] = test: Weight difference observed in survivors treated for antitumor activity against P388 Lymphocytic Leukemia system at a dose of 800 mg/kg (Group II)
P388 [49] = test: Survival rate of the animals determined for antitumor activity against P388 Lymphocytic Leukemia system at a dose of 1600 mg/kg (Group II)
P388 [50] = test: Weight difference observed in survivors treated for antitumor activity against P388 Lymphocytic Leukemia system at a dose of 400 mg/kg (Group III); summary of the method: as §1
P388 [51] = test: Number of Survivors determined for antitumor activity against P388 Lymphocytic Leukemia system on day 5 at a dose of 1600 mg/kg (Group III)(5 out of 6)
P388 [52] = test: Survival rate of the animals determined for antitumor activity against P388 Lymphocytic Leukemia system at a dose of 200 mg/kg (Group II); summary of the method: as §1
P388 [53] = test: Survival rate of the animals determined for antitumor activity against P388 Lymphocytic Leukemia system at a dose of 800 mg/kg (Group III); summary of the method: as §1
P388 [54] = test: Survival rate of the animals determined for antitumor activity against P388 Lymphocytic Leukemia system at a dose of 1600 mg/kg (Group I)
P388 [55] = test: Number of Survivors determined for antitumor activity against P388 Lymphocytic Leukemia system on day 5 at a dose of 200 mg/kg (Group III)(6 out of 6)
P388 [56] = test: Survival rate of the animals determined for antitumor activity against P388 Lymphocytic Leukemia system at a dose of 800 mg/kg (Group II); summary of the method: as §1
P388 [57] = test: Weight difference observed in survivors treated for antitumor activity against P388 Lymphocytic Leukemia system at a dose of 200 mg/kg (Group I); summary of the method: as §1
P388 [58] = test: Number of Survivors determined for antitumor activity against P388 Lymphocytic Leukemia system on day 5 at a dose of 800 mg/kg (Group II)(6 out of 6)

CC(C)C(O)(C(=O)OCC1=CC[N+]2([O-])CC[C@@H](O)C12)C(C)O (stereo in doubt; form 3)
T/C (P388 [1]): 107% | T-C (P388 [2]): -0.4 | Survivors (P388 [3]): 6 | T/C (P388 [4]): 109% | Survivors (P388 [5]): 6 | T-C (P388 [6]): -0.1 | Survivors (P388 [7]): 6 | T/C (P388 [8]): 105% | T/C (P388 [9]): 100% | T-C (P388 [10]): -0.1 | T-C (P388 [11]): -1.1 | Survivors (P388 [12]): 6

CC(C)[C@](O)(C(=O)OCC1=CC[N+]2([O-])CC[C@@H](O)[C@@H]12)[C@H](C)O (stereo partly drawn) [INDICINE N-OXIDE]
Survivors (P388 [13]): 5 | T-C (P388 [14]): -5.8 | T-C (P388 [15]): -4.7 | T/C (P388 [16]): 140% | T-C (P388 [17]): -1.6 | T/C (P388 [18]): 170% | T-C (P388 [19]): -0.7 | Survivors (P388 [20]): 6 | T/C (P388 [21]): 112% | Survivors (P388 [22]): 6 | Survivors (P388 [23]): 6 | T-C (P388 [24]): -2.9 | T/C (P388 [25]): 160% | T-C (P388 [26]): -3.2 | Survivors (P388 [27]): 6 | T-C (P388 [28]): -2.2 | Survivors (P388 [29]): 6 | T-C (P388 [30]): -3.7 | T/C (P388 [31]): 191% | T/C (P388 [32]): 151% | Survivors (P388 [33]): 6 | Survivors (P388 [34]): 6 | T/C (P388 [35]): 145% | T-C (P388 [36]): -2.6 | Survivors (P388 [37]): 6 | T/C (P388 [38]): 146% | Survivors (P388 [39]): 6 | T-C (P388 [40]): -2.9 | Survivors (P388 [41]): 6 | T-C (P388 [42]): -1.9 | T/C (P388 [43]): 133% | T-C (P388 [44]): -1.7 | T-C (P388 [45]): -0.5 | Survivors (P388 [46]): 6 | Survivors (P388 [47]): 6 | T-C (P388 [48]): -3.3 | T/C (P388 [49]): 117% | T-C (P388 [50]): -4.3 | Survivors (P388 [51]): 5 | T/C (P388 [52]): 120% | T/C (P388 [53]): 200% | T/C (P388 [54]): 142% | Survivors (P388 [55]): 6 | T/C (P388 [56]): 200% | T-C (P388 [57]): -1.6 | Survivors (P388 [58]): 6
